In ChEMBL document CHEMBL4270633, “Discovery of novel vinyl sulfone derivatives as anti-tumor agents with microtubule polymerization inhibitory and vascular disrupting activities” (Eur J Med Chem, 2018):
Values belong to the compound of their own block, whether it stands above or below them. The source made the active and inactive calls. No cut-off for these calls is given here.

Assays:
K562 [1] = assay: Antiproliferative activity against human K562 cells at 0.1 uM after 72 hrs by MTT assay relative to control; type: functional
K562 [2] = assay: Antiproliferative activity against human K562 cells at 1 uM after 72 hrs by MTT assay; type: functional, cell-based
HepG2 = assay: Antiproliferative activity against human HepG2 cells after 72 hrs by MTT assay; type: functional, cell-based; conditions: HepG2, 72 h
Procedure, shortened: (§1)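 Cells seeded and held 24 h at 37 °C, 5% CO2, then exposed to a concentration series in medium with 0.1% DMSO for 72 h. MTT (5 mg/mL in PBS) added for 4 h and OD read at 490 nm. IC50 taken from dose-response curves; mean ± SD of at least three independent experiments.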

K562 [3] = assay: Antiproliferative activity against human K562 cells after 72 hrs by MTT assay; type: functional, cell-based; conditions: K562, 72 h; procedure, shortened: as §1
[4] = Inhibition of porcine brain tubulin polymerization after 30 mins by spectrophotometric method; design: species or system Sus scrofa
Procedure, shortened: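 Purified tubulin (2 mg/mL) in PEM buffer (80 mM PIPES pH 6.9, 0.5 mM EGTA, 2 mM MgCl2, 15% glycerol), preincubated on ice with compound or DMSO vehicle, then GTP added. Absorbance at 340 nm followed at 37 °C for 30 min. IC50 derived from area under the polymerization curve.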

A549 = assay: Antiproliferative activity against human A549 cells after 72 hrs by MTT assay; type: functional, cell-based; conditions: A549, 72 h; procedure, shortened: as §1
Mus musculus [5] = assay: Toxicity in ICR mouse implanted with mouse H22 cells assessed as decrease in body weight at 8 mg/kg, iv administered once in 2 days for 21 days; type: organism-based; conditions: in vivo
Procedure, shortened: (§2)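 H22 s.c. allograft in male ICR mice, groups of six. Dosing i.v. at 15 or 30 mg/kg once daily for 21 days (10% DMF/2% Tween 80/88% saline), or 8 mg/kg once every 2 days. Body weight recorded every 2 days.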

H22 [6] = assay: Antitumor activity against mouse H22 cells implanted in ICR mouse assessed as tumor growth inhibition at 8 mg/kg, iv administered once in 2 days for 21 days relative to control; type: functional; conditions: read-out: TGI
Procedure, shortened: (§3)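 Male ICR mice, five weeks old, inoculated s.c. in the right flank with 1 × 10^6 H22 cells. After one day, randomized into groups of six. Given i.v. 15 or 30 mg/kg daily for 21 days in 10% DMF/2% Tween 80/88% saline, or 8 mg/kg every 2 days; vehicle control given i.v. Tumors excised and weighed; inhibition (%) = (1 − treated/control mean tumor weight) × 100.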

HUVEC [7] = assay: Antivascular activity against HUVEC assessed as reduction in tube formation at 005 to 0.2 uM after 6 hrs by inverted microscopic based matrigel method; type: functional, cell-based; conditions: Homo sapiens
Procedure, shortened: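 Matrigel thawed at 4 °C overnight and polymerized 30 min at 37 °C. HUVECs in DMEM seeded at 50,000 cells/well, then exposed to compound or vehicle for 6 h at 37 °C. Tube morphology examined by inverted microscopy.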

H22 [8] = assay: Antitumor activity against mouse H22 cells implanted in ICR mouse assessed as tumor growth inhibition at 30 mg/kg, iv administered once daily for 21 consecutive days relative to control; type: functional; conditions: read-out: TGI; procedure, shortened: as §3
K562 [9] = assay: Cell cycle arrest in human K562 cells assessed as accumulation at G1 phase at 0.05 uM after 48 hrs by propidium iodide staining based flow cytometry (reference value: 60.77%); type: functional
K562 [10] = assay: Cell cycle arrest in human K562 cells assessed as accumulation at G2 phase at 0.05 uM after 48 hrs by propidium iodide staining based flow cytometry (reference value: 9.1%); type: functional
K562 [11] = assay: Induction of apoptosis in human K562 cells at 0.1 uM after 48 hrs by Annexin V-FITC/propidium iodide staining based flow cytometry (reference value: 1.46%); type: functional
Procedure, shortened: (§4)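 K562 cells treated 48 h at 0, 0.05, 0.1, 0.2 µM or 0, 0.005, 0.010, 0.020 µM. Washed in PBS, resuspended in Annexin V binding buffer and stained 15 min in the dark. Early plus late apoptotic fractions quantified by flow-cytometric quadrant analysis.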

H22 [12] = assay: Antitumor activity against mouse H22 cells implanted in ICR mouse assessed as tumor growth inhibition at 15 mg/kg, iv administered once daily for 21 consecutive days relative to control; type: functional; conditions: read-out: TGI; procedure, shortened: as §3
H22 [13] = assay: Antitumor activity against mouse H22 cells implanted in ICR mouse assessed as tumor growth inhibition administered iv once daily for 21 consecutive days; type: functional, organism-based; procedure, shortened: as §3
K562 [14] = assay: Cell cycle arrest in human K562 cells assessed as accumulation at G2/M phase after 48 hrs by propidium iodide staining based flow cytometry; type: functional
K562 [15] = assay: Cell cycle arrest in human K562 cells assessed as accumulation at G1 phase at 0.2 uM after 48 hrs by propidium iodide staining based flow cytometry (reference value: 60.77%); type: functional
K562 [16] = assay: Cell cycle arrest in human K562 cells assessed as accumulation at G2 phase at 0.2 uM after 48 hrs by propidium iodide staining based flow cytometry (reference value: 9.1%); type: functional
K562 [17] = assay: Cell cycle arrest in human K562 cells assessed as accumulation at S phase at 0.1 uM after 48 hrs by propidium iodide staining based flow cytometry (reference value: 30.13%); type: functional
K562 [18] = assay: Induction of apoptosis in human K562 cells at 0.05 uM after 48 hrs by Annexin V-FITC/propidium iodide staining based flow cytometry (reference value: 1.46%); type: functional; procedure, shortened: as §4
Mus musculus [19] = assay: Toxicity in ICR mouse implanted with mouse H22 cells assessed as decrease in body weight at 15 to 30 mg/kg, iv administered once daily for 21 consecutive days; type: organism-based; conditions: in vivo; procedure, shortened: as §2
K562 [20] = assay: Cell cycle arrest in human K562 cells assessed as accumulation at S phase at 0.2 uM after 48 hrs by propidium iodide staining based flow cytometry (reference value: 30.13%); type: functional
HUVEC [21] = assay: Antivascular activity against HUVEC assessed as reduction in wound closure after 24 hrs by phase contrast microscopic method; type: functional, cell-based; conditions: Homo sapiens
Procedure, shortened: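 Scratch wounds made with a sterile 200 µL pipette tip, then treated at 0.05, 0.10, 0.20 µM or 0.005, 0.010, 0.020 µM. Phase-contrast images taken at 0 h and 24 h after treatment.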

K562 [22] = assay: Disruption of microtubule network in human K562 cells after 24 hrs by DAPI staining based immunofluorescent microscopic method; type: cell-based
Procedure, shortened: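 K562 cells exposed for 24 h to 0.1% DMSO vehicle or to 0.05, 0.10, 0.20 µM or 0.005, 0.010, 0.020 µM. Fixed in 4% paraformaldehyde, blocked with goat serum 20 min at room temperature, then anti-α-tubulin antibody 2 h at 37 °C. Fluorescent antibody staining, DAPI nuclear counterstain, fluorescence microscopy.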

K562 [23] = assay: Induction of apoptosis in human K562 cells at 0.2 uM after 48 hrs by Annexin V-FITC/propidium iodide staining based flow cytometry (reference value: 1.46%); type: functional; procedure, shortened: as §4
K562 [24] = assay: Cell cycle arrest in human K562 cells assessed as accumulation at G1 phase at 0.1 uM after 48 hrs by propidium iodide staining based flow cytometry (reference value: 60.77%); type: functional
K562 [25] = assay: Cell cycle arrest in human K562 cells assessed as accumulation at G2 phase at 0.1 uM after 48 hrs by propidium iodide staining based flow cytometry (reference value: 9.1%); type: functional
K562 [26] = assay: Cell cycle arrest in human K562 cells assessed as accumulation at S phase at 0.05 uM after 48 hrs by propidium iodide staining based flow cytometry (reference value: 30.13%); type: functional
K562 [27] = assay: Induction of apoptosis in human K562 cells after 48 hrs by Annexin V-FITC/propidium iodide staining based flow cytometry; type: functional, cell-based; procedure, shortened: as §4

SMILES: COc1cc(S(=O)(=O)/C=C/c2ccc(F)cc2)cc(OC)c1OC
Activity (K562 [1]): Active
Activity (K562 [2]): Active

SMILES: COc1cc(S(=O)(=O)/C=C/c2ccc([N+](=O)[O-])cc2)cc(OC)c1OC
Activity (K562 [1]): Active
Activity (K562 [2]): Active

IC50 (HepG2): 307 nM
IC50 (K562 [3]): 258 nM
IC50 [4]: 7180 nM
IC50 (A549): 1460 nM
SMILES: COc1ccc(/C=C/[S+]([O-])c2cc(OC)c(OC)c(OC)c2)cc1O (stereo unspecified)

SMILES: COc1cc(S(=O)(=O)/C=C/c2ccc(C)cc2)cc(OC)c1OC
Activity (K562 [1]): Active
Activity (K562 [2]): Active

IC50 (HepG2): > 1000 nM
IC50 (K562 [3]): > 1000 nM
IC50 (A549): > 5000 nM
SMILES: COc1ccc(/C=C(\C)[S+]([O-])c2cc(OC)c(OC)c(OC)c2)cc1O (stereo unspecified)

IC50 (HepG2): 753 nM
IC50 (K562 [3]): 746 nM
IC50 (A549): 2350 nM
SMILES: COc1ccc(/C=C/[S+]([O-])c2cc(OC)c(OC)c(OC)c2)cc1N (stereo unspecified)

SMILES: COc1cc(S(=O)(=O)/C=C/c2ccc(O)cc2)cc(OC)c1OC
Activity (K562 [1]): Active
Activity (K562 [2]): Active

SMILES: COc1cc(/C=C/S(=O)(=O)c2cc(OC)c(OC)c(OC)c2)cc(OC)c1OC
Activity (K562 [1]): Active
Activity (K562 [2]): Active

SMILES: CC(=O)O[C@H]1C(=O)[C@@]2(C)[C@H]([C@H](OC(=O)c3ccccc3)[C@]3(O)C[C@H](OC(=O)[C@H](O)[C@@H](NC(=O)c4ccccc4)c4ccccc4)C(C)=C1C3(C)C)[C@]1(OC(C)=O)CO[C@@H]1C[C@@H]2O [PACLITAXEL]
Activity (Mus musculus [5]): Toxic
inhibition in vivo at 8 mg/kg (H22 [6]): 74.6%

SMILES: COc1ccc(/C=C/S(=O)(=O)c2cc(OC)c(OC)c(OC)c2)cc1F
Activity (K562 [1]): Active
Activity (K562 [2]): Active

IC50 (HepG2): 217 nM
IC50 (K562 [3]): 128 nM
IC50 [4]: 4250 nM
IC50 (A549): 606 nM
SMILES: COc1ccc(/C=C/S(=O)(=O)c2cc(OC)c(OC)c(OC)c2)cc1N
Activity (HUVEC [7]): Active
inhibition in vivo at 30 mg/kg (H22 [8]): 65.4%
Activity (K562 [9]): 53.07%
Activity (K562 [10]): 13.05%
Activity (K562 [11]): 22.65%
inhibition in vivo at 15 mg/kg (H22 [12]): 53.4%
TGI (H22 [13]): Dose-dependent effect
Activity (K562 [14]): Dose-dependent effect
Activity (K562 [15]): 39.7%
Activity (K562 [16]): 21.99%
Activity (K562 [17]): 36.7%
Activity (K562 [18]): 17.88%
Activity (Mus musculus [19]): Non-Toxic
Activity (K562 [20]): 38.31%
Activity (HUVEC [21]): Dose-dependent effect
Activity (K562 [22]): Dose-dependent effect
Activity (K562 [23]): 49.29%
Activity (K562 [24]): 47.15%
Activity (K562 [25]): 16.15%
Activity (K562 [26]): 33.88%
Activity (K562 [27]): Dose-dependent effect

SMILES: COc1ccc(/C=C/S(=O)(=O)c2cc(OC)c(OC)c(OC)c2)cc1OC
Activity (K562 [1]): Active
Activity (K562 [2]): Active
